Tested on: Severe acute respiratory syndrome coronavirus 2
Assay: Inhibition of SARS CoV2 C-terminal His6-tagged 3CL protease expressed in Escherichia coli BL21 DE3 at 50 uM using Thr-Ser-Ala-Val-Leu-Gln-pNA as substrate preincubated for 30 mins followed by substrate addition and measured for 20 mins by colorimetric method relative to control
Conditions: time 50.0 min
Outline: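 Recombinant SARS-CoV-2 3CLpro comes from a synthetic full-length gene expressed in E. coli and purified. The enzyme was preincubated with compound for 30 min at room temperature in 40 mM PBS, 100 mM NaCl, 1 mM EDTA, 0.1% Triton, pH 7.3. TSAVLQ-pNA was then added to 200 μM final. A390 was read every 30 s for 20 min. Line 1 is percent inhibition at 50 μM. IC50s were fitted with a Hill1 function.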

First: CCCCN1C(=O)C(=O)c2cc(C(=O)ON3C(=O)CCC3=O)ccc21
Second: CN1C(=O)C(=O)c2cc(C(=O)ON3C(=O)CCC3=O)ccc21
The inhibition of the first is higher: 47% for the first, 45% for the second.

Going from O=C(O)c1ccc2c(c1)C(=O)C(=O)N2Cc1ccc2ccccc2c1 to O=C(O)c1ccc2c(c1)C(=O)C(=O)N2Cc1ccccc1, the inhibition falls from 32% to less than 25%.

O=C1C(=O)N(CN2CCCCC2)c2ccc(F)cc21 and O=C1C(=O)N(CN2CCOCC2)c2ccc(F)cc21 cannot be ordered by inhibition: less than 25% for the first, less than 25% for the second.

Going from CCCCN1C(=O)C(=O)c2cc(C(=O)OC)ccc21 to CCCN1C(=O)C(=O)c2cc(C(=O)OC)ccc21, the inhibition rises from 42% to 53%.

First: COC(=O)c1ccc2c(c1)C(=O)C(=O)N2Cc1ccccc1
Second: COC(=O)c1ccc2c(c1)C(=O)C(=O)N2C
The inhibition of the first is lower: 45% for the first, 53% for the second.

First: CCCN1C(=O)C(=O)c2cc(I)ccc21
Second: CN1C(=O)C(=O)c2cc(I)ccc21
The inhibition of the first is higher: 51% for the first, 25% for the second.

CN1C(=O)C(=O)c2cc(C(=O)O)ccc21 and CCCN1C(=O)C(=O)c2cc(C(=O)O)ccc21 cannot be ordered by inhibition: less than 25% for the first, less than 25% for the second.

O=C1C(=O)N(CO)c2ccccc21 and O=C1C(=O)N(CN2CCOCC2)c2ccccc21 cannot be ordered by inhibition: less than 25% for the first, less than 25% for the second.

O=C1C(=O)N(CN2CCOCC2)c2ccc(Cl)cc21 and O=C1C(=O)N(CN2CCOCC2)c2ccc([N+](=O)[O-])cc21 cannot be ordered by inhibition: less than 25% for the first, less than 25% for the second.

Going from COC(=O)c1ccc2c(c1)C(=O)C(=O)N2CN1CCOCC1 to CCCCN1C(=O)C(=O)c2cc(C(=O)O)ccc21, the inhibition falls from 32% to less than 25%.

Tested on: not listed separately
Assay: Inhibition of SARS CoV2 C-terminal His6-tagged 3CL protease expressed in Escherichia coli BL21 DE3 using Thr-Ser-Ala-Val-Leu-Gln-pNA as substrate preincubated for 30 mins followed by substrate addition and measured for 20 mins by colorimetric method
Parameters: species or system Severe acute respiratory syndrome coronavirus 2
Conditions: not given

In order of falling IC50:
1. CCCCN1C(=O)C(=O)c2cc(I)ccc21  41.8 µM
2. NC(=O)Cc1ccc2c(c1)C(=O)C(=O)N2Cc1ccc2ccccc2c1  39.2 µM
3. NC(=O)c1ccc2c(c1)C(=O)C(=O)N2Cc1ccc2cc(-c3ccccc3)ccc2c1  24.9 µM
4. CCCCN1C(=O)C(=O)c2cc(C(N)=O)ccc21  17.8 µM
5. O=C(ON1C(=O)CCC1=O)c1ccc2c(c1)C(=O)C(=O)N2Cc1ccccc1  15.5 µM
6. CCCN1C(=O)C(=O)c2cc(C(N)=O)ccc21  10.2 µM
7. NC(=O)c1ccc2c(c1)C(=O)C(=O)N2Cc1cc2ccccc2s1  0.053 µM
8. NC(=O)c1ccc2c(c1)C(=O)C(=O)N2Cc1ccc2cc(Br)ccc2c1  0.047 µM
9. NC(=O)c1ccc2c(c1)C(=O)C(=O)N2Cc1ccc2ccccc2c1  0.045 µM
